In brackets after ≈: the same amount, converted by molar mass. Activity calls are given as the source filed them. No cut-off for these calls is given here.
How the values were obtained:
[1] = system: Mycobacterium tuberculosis; assay: Induction of Mycobacterium tuberculosis CIpc1/P1/P2 proteolytic activity at 0.1 to 10 uM incubated upto 45 mins by FITC-casein fluorescence based assay; conditions: dose 0.1-10 µM
How it was run: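 FITC-casein 0.3 μM degraded by 1 μM ClpC1 with 2 μM ClpP1/P2 and 2 mM ATP. Buffer 100 mM Tris, 200 mM KCl, 8 mM MgCl2, pH 7.5. Compound in DMSO at 0.1, 1.0 and 10 μM. Change in fluorescence tracked relative to initial, which was set to 100. Triplicate.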

[2] = target: ATP-dependent Clp protease ATP-binding subunit ClpC1 (Mycobacterium tuberculosis) (UniProt P9WPC9); assay: Induction of Mycobacterium tuberculosis H37Rv CIpc1 ATPase activity expressed in Escherichia coli BL21 (DE3) cells at 10 uM incubated for 1 hr by Biomol Green Reagent based assay
Chain of ATP-dependent Clp protease ATP-binding subunit ClpC1 (Mycobacterium tuberculosis) (P9WPC9 whole entry): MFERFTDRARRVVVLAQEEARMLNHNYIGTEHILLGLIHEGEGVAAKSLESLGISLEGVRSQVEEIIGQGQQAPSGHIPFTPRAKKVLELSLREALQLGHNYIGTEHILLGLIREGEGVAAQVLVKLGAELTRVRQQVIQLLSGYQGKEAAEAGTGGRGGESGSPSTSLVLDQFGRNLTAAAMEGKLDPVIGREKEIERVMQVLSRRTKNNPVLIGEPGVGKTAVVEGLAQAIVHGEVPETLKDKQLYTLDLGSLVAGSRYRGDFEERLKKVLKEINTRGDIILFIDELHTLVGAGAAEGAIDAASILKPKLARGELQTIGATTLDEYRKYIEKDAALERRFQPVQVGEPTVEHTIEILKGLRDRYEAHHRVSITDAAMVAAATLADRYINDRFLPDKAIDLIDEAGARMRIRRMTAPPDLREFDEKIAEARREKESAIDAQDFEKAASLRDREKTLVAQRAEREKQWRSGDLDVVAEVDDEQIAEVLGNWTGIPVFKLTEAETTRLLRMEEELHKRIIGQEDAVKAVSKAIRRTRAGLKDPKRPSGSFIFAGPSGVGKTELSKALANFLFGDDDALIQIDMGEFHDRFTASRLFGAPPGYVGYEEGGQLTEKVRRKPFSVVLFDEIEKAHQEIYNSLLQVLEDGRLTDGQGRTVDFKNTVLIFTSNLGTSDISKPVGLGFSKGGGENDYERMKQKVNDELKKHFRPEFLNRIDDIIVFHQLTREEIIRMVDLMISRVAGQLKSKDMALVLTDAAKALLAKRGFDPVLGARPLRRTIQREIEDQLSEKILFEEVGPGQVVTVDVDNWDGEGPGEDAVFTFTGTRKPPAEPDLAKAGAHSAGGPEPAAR
How it was run: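 His-tagged ClpC1, cloned from H37Rv DNA into pET28c and purified by Ni-NTA. Assay in 100 mM Tris, 200 mM KCl, 8 mM MgCl2, pH 7.5, with 1 μM ClpC1 and 100 μM ATP. Compound in DMSO at 0.1, 1.0 and 10 μM final. Incubated 1 h at 37 °C. Released phosphate detected with BIOMOL Green at OD620. Three independent experiments.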

[3] = system: Mycolicibacterium smegmatis; assay: Antibacterial activity against Mycobacterium smegmatis mc2 155 assessed as bacterial growth inhibition incubated for 48 hrs Alamar blue staining based assay; assay type: functional
How it was run: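 Culture grown 48 h at 37 °C, shaken in 7H9 with 0.2% glucose, 0.2% glycerol and 0.05% tyloxapol, then diluted to OD600 0.005. Added 1:1 to 2-fold serial dilutions, final 128 to 0.5 μg/mL. Rifampicin control. Static 48 h at 37 °C, then Alamar Blue for 24 h more. Wells staying blue by eye counted as inhibitory.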

Micrococcus luteus = assay: Antibacterial activity against Micrococcus luteus NRRL B-1018 assessed as inhibition of bacterial growth incubated for 16 hrs by broth micro dilution analysis; assay type: functional
How it was run: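 Broth microdilution in LB, triplicate. Overnight culture diluted 5000-fold; 100 μL added to 100 μL LB holding 2-fold serial dilutions, final 128 to 0.5 μg/mL. Rifampicin control. Static incubation at 37 °C for 16 h. MIC taken as the lowest concentration with no visible growth.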

[4] = system: Mycobacterium tuberculosis; assay: Antimycobacterial activity against Mycobacterium tuberculosis H37Rv assessed as bacterial growth inhibition incubated for 6 days by Alamar blue staining based assay; assay type: functional; conditions: 144 h, time 6 day
How it was run: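 Strains passaged at 37 °C in 7H9 with OADC, 0.2% glycerol and 0.02% tyloxapol to OD600 0.5–0.7, then diluted to OD600 0.005. Final test range 5 to 0.009 μg/mL. Rifampicin control. Incubated 6 days at 37 °C with 5% CO2. Tween 80 and Alamar Blue then added for 24 h. Absorbance read at 570 nm, normalized to 600 nm.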

Compound: C=CC(C)(C)n1cc(C(O)C2NC(=O)[C@H](C(C)C)NC(=O)[C@H](CC(C)C)N(C)C(=O)[C@H](C(C)C)NC(=O)C(C(OC)c3ccccc3)NC(=O)[C@H](C(C)C)NC(=O)C(CC(C)CO)N(C)C2=O)c2ccccc21 (stereo not given in full)
- Activity [1]: Active
- Activity [2]: Active
- MIC [3]: 16 µg/mL (≈ 15.8 µM)
- MIC (Micrococcus luteus): 8 µg/mL (≈ 7.88 µM)
- MIC [4]: 0.16 µg/mL (≈ 0.158 µM)

Reference: ChEMBL document CHEMBL5214894, “Biosynthetic Interrogation of Soil Metagenomes Reveals Metamarin, an Uncommon Cyclomarin Congener with Activity against Mycobacterium tuberculosis” (J Nat Prod, 2021)
